Screens (PubChem BioAssay)
An excerpt weighted towards active compounds, which were near 3.4% of everything screened.
zfTRPN1 agonist – agonists of zebrafish TRPN1 channel | HEK293 zebrafish TRPN1-YFP, Fluo-8 calcium fluorescence; 100% = response to 87 µM carbachol | activation, % at 3 µM | 220,000 compounds, 0.18% hits;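 active = activation above its plate's cutoff, the mean activation of test wells on that plate plus 3 SD, cut at about 19% in these data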
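Material: zebrafish TRPN1-YFP in HEK293 cells. Doses: one dose of 3 µM, 0.3% DMSO. Incubation: dye 1 h 37 °C plus 30 min RT. Measured by: intracellular calcium fluorescence with Fluo-8.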
TAAR1 ag – human TAAR1 agonism | CHO RD-HGA16 TAAR1, Fluo-8 calcium fluorescence; vehicle wells 0%, saturating PEA agonist 100% | activation, % at 3 µM | 360,000 compounds, 0.99% hits;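 active = activation above the mean activation of all test compounds in the run plus 3 SD, cut at about 38% in these data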
Target sequence (Q96RJ0 whole entry, looked up): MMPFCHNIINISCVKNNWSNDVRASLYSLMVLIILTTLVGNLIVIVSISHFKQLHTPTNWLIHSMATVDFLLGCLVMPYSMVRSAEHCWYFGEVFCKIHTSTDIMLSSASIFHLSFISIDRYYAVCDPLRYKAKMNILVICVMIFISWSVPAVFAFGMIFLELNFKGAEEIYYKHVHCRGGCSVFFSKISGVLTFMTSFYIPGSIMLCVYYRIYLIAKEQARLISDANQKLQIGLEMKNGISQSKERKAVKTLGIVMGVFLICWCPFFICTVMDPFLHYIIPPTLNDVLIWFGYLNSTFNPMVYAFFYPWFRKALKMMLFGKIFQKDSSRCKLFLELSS
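Test system: RD-HGA16 (CHO) cells co-expressing Gα16 and hTAAR1 | Doses: Single dose, 3 µM | Schedule: 17-24 h seeding, 75 min 37 °C dye, 30 min RT | Evaluation: % activation from peak over basal fluorescence ratio, DMSO-to-PEA scaled | Technique: Kinetic Fluo-8 calcium fluorescence | Benchmarks: Low control DMSO, high control PEA (EC100)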
TAAR1 antag – antagonists of human TAAR1; CHO RD-HGA16 TAAR1, Fluo-8 calcium fluorescence, antagonist; inhibition, % at 3 µM; 360,000 compounds, 1.5% hits;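 active = inhibition above a per-plate cutoff, the mean inhibition of test compounds on that plate plus 3 SD, cut at about 49% in these data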
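Test system – hTAAR1-expressing CHO RD-HGA16 cells, Gα16-coupled · Reagent – β-PEA at EC80 concentration, post-compound challenge · Compound dosing – 3 µM, single point · Timing – 140 s kinetic read after compound, 140 s after agonist · Detection – Fluo-8 intracellular calcium dye fluorescence, real-time kinetic reads · Control set – DMSO and EC80 PEA controls · Repeats – n of 1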
GPR7 antagonist – antagonists of human GPR7 (neuropeptides B/W receptor 1) | P48145 | GPR7-expressing cells, fluorescence antagonist assay | inhibition, % at 4.4 µM | 290,000 compounds, 1.1% hits | AID 1861; in the data active = inhibition above about 16%, passing the limit was not always enough;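 also: cells stimulated with the agonist NPW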
Target sequence (P48145 whole entry, looked up): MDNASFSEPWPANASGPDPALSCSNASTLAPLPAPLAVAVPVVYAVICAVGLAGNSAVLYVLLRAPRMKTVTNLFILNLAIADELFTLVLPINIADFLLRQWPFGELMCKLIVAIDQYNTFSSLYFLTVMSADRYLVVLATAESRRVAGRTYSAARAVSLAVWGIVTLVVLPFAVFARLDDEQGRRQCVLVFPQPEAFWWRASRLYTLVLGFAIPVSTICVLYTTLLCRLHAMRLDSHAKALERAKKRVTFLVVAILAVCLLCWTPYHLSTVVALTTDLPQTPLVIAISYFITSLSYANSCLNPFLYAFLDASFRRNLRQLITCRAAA
TRPML3 agonist – activates the human TRPML3 channel | HEK293 TRPML3-YFP, Fluo-8 calcium fluorescence; 100% = the carbachol control signal | activation, % at 3 µM | 220,000 compounds, 0.29% hits | AID 1448;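 active = activation above its plate's cutoff, the mean activation of the plate's test wells plus 3 SD, cut at about 12% in these data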
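Material: HEK293 cells stably carrying human TRPML3-YFP; compound dosing: single dose, 3 µM final nominal compound, 0.3% DMSO final; incubation: 1-h 37 °C dye load, 5-s basal, 120-s post-compound reads; technique: Fluo-8 intracellular calcium fluorescence, excitation 470-495 nm, emission 515-575 nm; read-out basis: percent activation from peak-to-basal fluorescence ratio, scaled between DMSO and carbachol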
LANA-H2B inh – blocks KSHV LANA binding to histone H2A/H2B | Q9QR71 | cell-free LANA-H2A/H2B peptide, fluorescence polarization | inhibition, % (concentration not given with the values) | 320,000 compounds, 0.6% hits | AID 2629; in the data active = inhibition mostly above about 10%, no sharp cut-off; inactive = mostly below about 6.7%
TAAR1 ag conf – confirmation of human TAAR1 agonists. activation, % at 3 µM. CHO RD-HGA16 TAAR1, Fluo-8 calcium fluorescence; scaled: DMSO 0%, maximal phenethylamine 100%. 2,400 compounds, 82% hits. shares compounds with TAAR1 ag;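 active = activation above a cutoff set at the run's mean compound activation plus 3 SD, cut at about 39% in these data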
Ga16 ag counter – nonselective agonism, TAAR1 counter-screen; shares compounds with TAAR1 ag; CHO-Ga16 parental, Fluo-8 calcium fluorescence; normalized to maximal ATP response, DMSO zero; activation, % at 3 µM; 2,400 compounds, 50% hits; AID 651787;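 active = activation above the run cutoff, the mean activation over all tested wells plus 3 SD, cut at about 12% in these data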
TAAR1 desens – TAAR1 response desensitization, agonist counter-screen. CHO RD-HGA16 hTAAR1, Fluo-8 calcium, beta-PEA response inhibition. AID 651951. shares compounds with TAAR1 ag. 2,400 compounds, 46% hits. inhibition, % at 3 µM;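 active = inhibition above the run cutoff, the mean inhibition of all test compounds plus 3 SD, cut at about 49% in these data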;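 also: beta-PEA stimulus applied at its EC80; loss of beta-PEA calcium signal after compound pretreatment read as receptor desensitization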
Ga16 nonsel ant – nonselective Ga16 antagonism, counter-screen. 2,400 compounds, 39% hits. inhibition, % at 3 µM. shares compounds with TAAR1 ag. CHO-Ga16 ATP-induced calcium, Fluo-8 fluorescence;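 active = inhibition above the plate's mean compound inhibition plus 3 SD, computed per plate, cut at about 22% in these data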
Numbers stand for hits; 0 = inactive; - = no result shown.

SMILES	zfTRPN1 agonist	TAAR1 ag	TAAR1 antag	GPR7 antagonist	TRPML3 agonist	LANA-H2B inh	TAAR1 ag conf	Ga16 ag counter	TAAR1 desens	Ga16 nonsel ant
CN1CCN(c2ccc(NC(=O)CSc3ccccc3)cc2F)CC1	0	57.0	0	0	0	0	71.3	0	0	0
CCCCCCC12C(=Cc3cc(C)ccc31)c1ccccc1C(CC(=O)NCc1ccccc1)N2C(=O)OC (centres undefined)	-	0	0	-	-	-	-	-	-	-
Cc1ccc(-c2cc(C(=O)N3CCN(C(=O)c4ccco4)CC3)[nH]n2)c(C)c1	-	0	0	0	-	0	-	-	-	-
O=C(CNC(=O)c1ccccc1C(=O)O)c1ccccc1	0	70.9	0	0	0	0	77.5	0	0	0
CCCOc1ccc(C(=O)NNC(=S)NC(=O)c2cc(-c3ccc(Cl)cc3)nc3ccccc23)cc1	0	61.7	85.3	0	0	0	105.4	77.9	102.6	93.8
Cc1ccc(Cn2c(CN(C)Cc3ccccc3)nc3c2c(=O)n(C)c(=O)n3C)cc1	0	70	0	0	0	0	40	26	0	0
Cc1cc(NC(=O)CSc2nnc(C(F)(F)F)n2C)no1	-	0	0	-	-	0	-	-	-	-
Cc1ccc(-n2nc3c(=O)n(CC(=O)NCCc4ccccc4C)nc(C)c3c2C)cc1	-	-	-	0	-	0	-	0	-	0
Cc1cccc(CS(=O)(=O)Cc2ccc(C(=O)NCCc3ccccc3)o2)c1	-	47.6	0	0	-	0	0	0	0	0
CC1CCc2sc(C(=O)OCC(=O)NCc3ccccc3)cc2C1 (centres undefined)	0	43.2	0	0	0	0	0	0	0	0
O=C(COc1ccc(F)cc1Br)N1CCc2ccccc21	0	75.9	82.8	0	0	0	0	0	0	0
Nc1nc2c(ncn2[C@@H]2O[C@H](CNCc3cnc(N4CCOCC4)s3)[C@@H](O)[C@H]2O)c(=O)[nH]1	-	0	0	-	-	-	-	-	-	-
CC(Oc1ccccc1)c1ccnc2nc(/N=C/N(C)C)nn12 (centres undefined)	0	0	0	0	0	0	-	-	-	-
O=C(COc1ccc(S(=O)(=O)N2CCOCC2)cc1)NC1CCCCC1	-	0	0	-	-	0	-	-	-	-
Nc1nc(Nc2ccccc2)sc1C(=O)c1ccccc1	0	67.9	0	0	0	0	50.2	23.4	0	0
COc1ccc(N(C(=O)CCl)C(C(=O)NCCc2ccccc2)c2cccs2)cc1Cl (centres undefined)	0	40	0	0	0	-	0	0	0	0
O=c1nc(N2CCCCC2)nc(Nc2ccccc2)[nH]1	0	66	69	0	0	0	73	0	80	0
CCCc1c2ccccc2nc2ccccc12	0	70.2	0	0	0	0	0	0	0	0
COCCN1Cc2cc(C(=O)OC)c3c(c2C1=O)c1cc(OC)ccc1n3S(C)(=O)=O	-	0	0	-	-	-	-	-	-	-
COCc1cc(N2CCN(C(=O)OC(C)(C)C)C[C@H]2C)ccc1N1CCN(Cc2ccccc2)[C@@H](C)C1	-	0	0	-	-	-	-	-	-	-
Cn1c(=O)c2c(nc(N3CCc4ccccc4C3)n2Cc2ccc(Br)cc2)n(C)c1=O	0	55	0	0	0	0	61	0	0	0
COc1ccc(-c2noc(CCC(=O)NCCc3ccccc3)n2)cc1	-	51	0	0	-	0	62	0	0	0
Cc1cc2c(nc1C)CCCN2S(=O)(=O)c1ccc(C(F)(F)F)cc1	-	0	0	-	-	-	-	-	-	-
CCCn1c(=O)c(C(=O)NNC(=O)c2ccccc2Cl)c(O)c2ccccc21	-	112.0	54.6	0	-	0	71.9	64.8	0	25.8
Cc1ccc(OC(=O)N(C)C[C@H]2OCc3cn(nn3)CCCC(=O)N([C@@H](C)CO)C[C@@H]2C)cc1	-	0	0	-	-	-	-	-	-	-
SMILES	zfTRPN1 agonist	TAAR1 ag	TAAR1 antag	GPR7 antagonist	TRPML3 agonist	LANA-H2B inh	TAAR1 ag conf	Ga16 ag counter	TAAR1 desens	Ga16 nonsel ant
O=C(C(=O)N1CCc2ccccc2C1)c1cn(CC(=O)N2CCCC2)c2ccccc12	0	50.0	0	0	0	0	49.7	0	0	0
CC1(C(=O)Nc2cnc3ccccc3c2)CCN1Cc1ccc2ccccc2c1 (centres undefined)	-	0	0	-	-	-	-	-	-	-
CCc1nc(N)c(C#N)c(-c2ccco2)c1C	0	81	0	0	0	0	0	0	0	0
Cc1cc(N/N=C/c2ccccc2)nc(NCc2ccccc2)n1	0	51	0	0	0	0	63	17	0	0
Cc1nc(-c2ccc(C(=O)Nc3cccc(F)c3)cc2)cs1	-	0	0	0	-	0	-	-	-	-
O=C(Nc1cccc(NC(=O)c2ccc(F)cc2)c1)c1ccc(F)cc1	-	47	0	0	-	0	0	0	0	0
O=c1c2nnn(-c3ccc(Cl)cc3)c2ncn1Cc1ccccn1	0	476.3	86.4	0	0	0	0	0	0	0
COc1cccc(-n2cnnc2SC(C)C(=O)NC2CCCC2)c1 (centres undefined)	-	0	0	-	-	0	-	-	-	-
CCc1ccc(OCC(=O)NNCC(=O)Nc2ccc(OC)cc2)cc1	-	0	0	-	-	-	-	-	-	-
O=S(=O)(c1cccc(Br)c1)N1CCN(C(=S)NCC2CCCO2)CC1 (centres undefined)	-	0	0	-	-	0	-	-	-	-
COc1ccc(/C=C/CN2CCC(C(=O)NC(c3ccc(F)cc3)c3ccc4ccccc4n3)CC2)cc1 (centres undefined)	-	47.2	0	-	-	-	39.6	22.7	0	26.1
CC(=O)OCC(=O)N1CCN(C(=O)C(=O)c2cccc(C(F)(F)F)c2)CC1	-	0	0	-	-	-	-	-	-	-
O=C(C[C@@H]1C=C[C@H](NC(=O)Cc2ccccn2)[C@@H](CO)O1)NCCc1ccccc1	-	-	-	-	-	-	-	0	-	0
Oc1ccc(C[C@@H]2CNCCN2CCC23CC4CC(CC(C4)C2)C3)cc1	-	48	0	-	-	0	62	31	0	42
CCCCc1c(-c2ccccc2OC)ncn1Cc1c(Cl)cccc1Cl	-	0	0	-	-	-	-	-	-	-
